Assay [1] deals with Vibrio harveyi. As to the kind of experiment: Antibacterial activity against Vibrio harveyi BB886 mutant after 18 hrs. The format is functional. The gist of the method:
(§1)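 Strains were grown aerobically at 30 °C with shaking in AB medium. Growth was read as OD595 after 18 h incubation. Each experiment was run in triplicate and repeated three times.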

Assay [2] has as its system Vibrio harveyi. As to the kind of experiment: Antibacterial activity against Vibrio harveyi MM77 mutant after 18 hrs. The format is functional. The gist of the method: as §1
Assay [3] relates to Vibrio harveyi. The assay is described as follows: Antibacterial activity against Vibrio harveyi BB170 mutant after 18 hrs. The format is functional. In short, it runs like this:
as §1

For assay [4], the system named is Vibrio harveyi. As to the kind of experiment: Induction of bioluminescence in Vibrio harveyi BB170 mutant (sensor 1-, sensor 2+) at 600 uM. In kind it is functional, organism-based. The gist of the method: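 Strain was grown in AB medium at 30 °C with shaking to 1.5–2.5 · 10^9 CFU/ml (15–16 h), then diluted 1:5000 or 1:10,000 into fresh AB medium containing compound. Incubation was at 30 °C for about 7 h with luminescence monitoring. Light was normalized to CFU or OD595. Fold induction over endogenous luminescence was taken at the minimum-luminescence point (3–4 h). Negative control was fresh AB medium; positive control was 10% v/v BB152 spent medium.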

This note sets out measurements from ChEMBL document CHEMBL1143238, “Oxazaborolidine derivatives inducing autoinducer-2 signal transduction in Vibrio harveyi” (2008).

Values after ≈ are worked out from the molar mass of the structure shown. Active and inactive are the calls of the source. The calls are words filed in the database; no cut-off is given here.

With `CCCCB1O[C@H](c2ccccc2)[C@H](C)N1C`, the minimal inhibitory concentration (MIC) against Vibrio harveyi [1] and against Vibrio harveyi [2] was 10 mM (≈ 2310 µg/mL) each time.
Take `C[C@H]1NB(c2ccccc2)O[C@@H]1c1ccccc1`: the MIC in the assay on Vibrio harveyi [1], in the assay with Vibrio harveyi [3] and against Vibrio harveyi [2] was 10 mM (≈ 2370 µg/mL) throughout.
`C[C@H]1[C@@H](c2ccccc2)OB(c2ccccc2)N1C`: in the assay on Vibrio harveyi [4], the result was Active.
With `CC1(C)COB(c2ccccc2)N1`, the MIC is 5 mM (≈ 875 µg/mL) in the assay on Vibrio harveyi [1] and 10 mM (≈ 1750 µg/mL) against Vibrio harveyi [2].

By MIC is commonly meant the least concentration at which growth counts as inhibited. High values mean a less susceptible organism, low ones a more susceptible organism.
